Measured values taken from ChEMBL document CHEMBL5154772, “Biological Investigation of a Water-Soluble Isoginkgetin-Phosphate Analogue, Targeting the Spliceosome with In Vivo Antitumor Activity” (J Med Chem, 2022).
The source made the active and inactive calls.

How the values were obtained:
[1] = AUCextra in C57BL/6J mouse at 0.711 mg/kg, iv administered as single dose measured up to 24 hrs; format: ADME, organism-based; details: in vivo
In short: (§1)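 Single intravenous dose. Mice were male C57BL/6J, 12 per route; tail-vein blood was collected under sodium heparin, with 3 mice sampled at each pair of times (0.083/2, 0.25/4, 0.5/8, 1/24 h). Dogs were male beagles (n=3); jugular blood was collected under K2 EDTA predose and at 0.083, 0.25, 0.5, 1, 2, 4, 6, 8 and 24 h. Plasma was prepared from the samples.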

[2] = Stability in human plasma assessed as compound remaining incubated up to 2 hrs by HPLC-MS/MS analysis; format: ADME, cell-free; details: read-out: Stability
In short: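 Incubation in mouse or human plasma for up to 2 h, with compound remaining expressed as a percentage.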

[3] = Cmax in C57BL/6J mouse at 9.103 mg/kg, ip administered as single dose measured up to 24 hrs; format: ADME, organism-based; design: time < 24 hrs, dose 9.103 mg/kg, route ip; details: in vivo
In short: (§2)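 Single intraperitoneal dose in male C57BL/6J mice (12 per route). Tail-vein blood was collected under sodium heparin for plasma, with 3 mice sampled at each pair of times: 0.083/2, 0.25/4, 0.5/8 and 1/24 h. F denotes bioavailability.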

[4] = Toxicity in C57BL/6 mouse assessed as change in body weight at 500 mg/kg, ip administered as single dose and measured after 15 days (reference value: 23.5 to 24.2 g); format: organism-based; details: in vivo, 360 h, time 15 day
In short: (§3)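 Female C57BL/6 mice given one IP injection of 100 µL, at 50, 100, 250 or 500 mg/kg in sterile PBS, two mice per dose; PBS-injected controls. Behaviour checked right after and at 30 min. Body weight recorded every 2–3 days for 15 days, then liver, spleen and kidneys weighed.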

[5] = Toxicity in C57BL/6 mouse assessed as change in spleen weight at 50 mg/kg, ip administered as single dose and measured after 15 days (reference value: 0.1 to 0.2 g); format: organism-based; details: in vivo, 360 h, time 15 day; in short: as §3
[6] = Toxicity in C57BL/6 mouse assessed as change in spleen weight at 500 mg/kg, ip administered as single dose and measured after 15 days (reference value: 0.1 to 0.2 g); format: organism-based; details: in vivo, 360 h, time 15 day; in short: as §3
[7] = Metabolic stability in human liver microsomes assessed as parent compound remaining incubated for 45 mins in absence of NADPH by HPLC-MS/MS analysis; format: ADME, Microsome; details: read-out: Stability
In short: (§4)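 Incubation with mouse or human liver microsomes for 45 min, with or without NADPH. Remaining parent compound was quantified over time by HPLC-MS/MS and expressed as % remaining; intrinsic clearance is given in μL/min/mg protein.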

[8] = Total clearance in C57BL/6J mouse at 0.711 mg/kg, iv administered as single dose measured up to 24 hrs; format: ADME, organism-based; details: in vivo; in short: as §1
[9] = MRT(0 to t) in Beagle dog at 26.76 mg/kg, iv administered as single dose measured up to 24 hrs; format: ADME, organism-based, Canis lupus familiaris; details: in vivo; in short: as §1
[10] = Acute toxicity in C57BL/6 mouse assessed as mortality at 500 mg/kg, ip administered as single dose and measured after 15 days; format: organism-based; details: in vivo, 360 h, time 15 day
In short: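 Single intraperitoneal injection (100 µL) into female C57BL/6 mice, with IP2 diluted in sterile PBS at 50, 100, 250 or 500 mg/kg; PBS-treated controls. Behaviour watched right after and at 30 min. Body weight followed every 2–3 days for 15 days. Euthanasia criterion was weight loss ≥20%. Liver, spleen and kidney weights taken at day 15.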

[11] = Plasma protein binding in mouse assessed as unbound fraction at 2 uM by rapid equilibrium dialysis based LC-MS/MS analysis; format: ADME, cell-free
In short: (§5)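 Binding was measured at 2 μM in triplicate by rapid equilibrium dialysis (8K MWCO). Quantification was by UPLC-MS/MS on a phenyl column in positive ESI MRM mode (m/z 727>567), with an ammonium formate pH 5 / 1,5-DMHA mobile phase at 50 °C. Both unbound fraction (fu) and % bound are reported.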

[12] = Metabolic stability in human liver microsomes assessed as intrinsic clearance incubated for 45 mins by HPLC-MS/MS analysis; format: ADME, Microsome; details: read-out: CLH; in short: as §4
[13] = Toxicity in C57BL/6 mouse assessed as change in kidney weight at 100 mg/kg, ip administered as single dose and measured after 15 days (reference value: 0.3 g); format: organism-based; details: in vivo, 360 h, time 15 day; in short: as §3
[14] = Metabolic stability in human liver microsomes assessed as parent compound remaining incubated for 45 mins in presence of NADPH by HPLC-MS/MS analysis; format: ADME, Microsome; details: read-out: Stability; in short: as §4
[15] = Cmax in C57BL/6J mouse at 0.711 mg/kg, iv administered as single dose measured up to 24 hrs; format: ADME, organism-based; design: time < 24 hrs, dose 0.711 mg/kg, route iv; details: in vivo; in short: as §1
[16] = biological target: Delta-type opioid receptor (Homo sapiens) (UniProt P41143); test: Antagonist activity at OPRD1 (unknown origin) at 10 uM; format: functional; design: scale not given: the % may be the effect or the level left; details: filed as antagonist
Delta-type opioid receptor (Homo sapiens), sequence (P41143 whole entry): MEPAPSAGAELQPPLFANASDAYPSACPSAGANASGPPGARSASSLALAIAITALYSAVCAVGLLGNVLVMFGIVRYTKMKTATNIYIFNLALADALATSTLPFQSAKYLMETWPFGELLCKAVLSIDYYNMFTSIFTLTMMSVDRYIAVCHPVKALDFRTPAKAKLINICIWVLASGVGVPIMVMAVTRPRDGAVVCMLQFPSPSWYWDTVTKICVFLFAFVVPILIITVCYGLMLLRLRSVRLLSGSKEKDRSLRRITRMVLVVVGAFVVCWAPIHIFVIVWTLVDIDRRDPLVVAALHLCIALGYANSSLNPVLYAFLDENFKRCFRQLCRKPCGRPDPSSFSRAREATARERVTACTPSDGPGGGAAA
In short: (§6)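 Single-concentration safety screen at 10 μM across a 47-target panel. GPCRs were run in antagonist mode and enzymes in inhibitor mode.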

[17] = AUC(0 to t) in C57BL/6J mouse at 9.103 mg/kg, ip administered as single dose measured up to 24 hrs; format: ADME, organism-based; design: time < 24 hrs, dose 9.103 mg/kg, route ip; details: in vivo; in short: as §2
[18] = Plasma protein binding in mouse at 2 uM by rapid equilibrium dialysis based LC-MS/MS analysis; format: ADME, cell-free; details: read-out: PPB (converted); in short: as §5
[19] = MRT(0 to t) in C57BL/6J mouse at 9.103 mg/kg, ip administered as single dose measured up to 24 hrs; format: ADME, organism-based; details: in vivo; in short: as §2
HUVEC = test: Antiproliferative activity against human HUVEC cells assessed as decrease in cell viability at 10 uM measured after 72 hrs by MTT based colorimetric assay; format: functional
[20] = Total clearance in Beagle dog at 26.76 mg/kg, iv administered as single dose measured up to 24 hrs; format: ADME, organism-based, Canis lupus familiaris; details: in vivo; in short: as §1
MCA-205 = test: Antitumor activity against mouse wild type MCA-205 cells implanted in C57BL/6 mouse assessed as decrease in tumor growth pretreatment at 2.5 mg/kg,iv administered starting from day 7 post inoculation at five days interval upto 17 days relative to control; format: functional, organism-based; details: time <= 17.0 day
In short: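 MCA205 WT fibrosarcoma cells were inoculated subcutaneously into the right flank of female C57BL/6 mice. Dosing was 2.5 mg/kg iv from day 7 post-inoculation, repeated every 5 days until day 17; controls were untreated. Tumor area was recorded every 3–4 days up to ethical limits, and tumor size was measured at killing. Analysis was by one-way ANOVA.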

[21] = Toxicity in C57BL/6 mouse assessed as change in kidney weight at 50 mg/kg, ip administered as single dose and measured after 15 days (reference value: 0.3 g); format: organism-based; details: in vivo, 360 h, time 15 day; in short: as §3
[22] = Cmax in Beagle dog at 26.76 mg/kg, iv administered as single dose measured up to 24 hrs; format: ADME, organism-based, Canis lupus familiaris; design: time < 24 hrs, dose 26.76 mg/kg, route iv; details: in vivo; in short: as §1
[23] = AUC(0 to t) in Beagle dog at 26.76 mg/kg, iv administered as single dose measured up to 24 hrs; format: ADME, organism-based, Canis lupus familiaris; design: dose 26.76 mg/kg, time < 24 hrs, route iv; details: in vivo; in short: as §1
[24] = biological target: Histamine H2 receptor (Homo sapiens) (UniProt P25021); test: Antagonist activity at HRH2 (unknown origin) at 10 uM; format: functional; design: scale not given: the % may be the effect or the level left; details: filed as antagonist; in short: as §6
Histamine H2 receptor (Homo sapiens), sequence (P25021 whole entry): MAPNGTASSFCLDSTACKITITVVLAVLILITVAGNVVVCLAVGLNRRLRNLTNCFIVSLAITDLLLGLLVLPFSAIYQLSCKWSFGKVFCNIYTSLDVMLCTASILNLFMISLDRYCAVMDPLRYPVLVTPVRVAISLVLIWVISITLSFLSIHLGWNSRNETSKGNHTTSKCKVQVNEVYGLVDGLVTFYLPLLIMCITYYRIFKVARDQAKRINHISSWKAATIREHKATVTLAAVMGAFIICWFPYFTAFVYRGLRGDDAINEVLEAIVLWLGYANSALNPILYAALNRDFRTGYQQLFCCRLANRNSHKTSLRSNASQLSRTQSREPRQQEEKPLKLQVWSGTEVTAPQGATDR

[25] = Tmax in Beagle dog at 26.76 mg/kg, iv administered as single dose measured up to 24 hrs; format: ADME, organism-based, Canis lupus familiaris; details: in vivo; in short: as §1

COc1ccc(-c2cc(=O)c3c(O)cc(OP(=O)([O-])[O-])c(-c4cc(-c5cc(=O)c6c(O)cc(OP(=O)([O-])[O-])cc6o5)ccc4OC)c3o2)cc1.[Na+].[Na+].[Na+].[Na+]
%AUCextra [1]: 15.2% | remaining at 2 h [2]: 94.1% | Cmax [3]: 2080 ng/mL | Activity [4]: 20.4 g | Activity [5]: 0.1 g | Activity [6]: 0.1 g | remaining at 0.75 h [7]: 64.7% | clearance [8]: 133 mL/min/kg | MRT last at 24 h [9]: 228 min | Activity [10]: Non-Toxic | fraction unbound at 2 µM [11]: 0.02 | microsomal CLint [12]: 11 µL/min/mg | Activity [13]: 0.2 g | remaining at 0.75 h [14]: 60.8% | Cmax [15]: 323 ng/mL | Activity [16]: 53% | AUC(0-t) at 24 h [17]: 0.982 µg·h/mL | fraction unbound at 2 µM [18]: 0.019 | MRT last at 24 h [19]: 42 min | Activity (HUVEC): 25% | clearance [20]: 0.69 mL/min/kg | Activity (MCA-205): Active | Activity [21]: 0.3 g | Cmax [22]: 272000 ng/mL | AUC(0-t) at 24 h [23]: 655 µg·h/mL | Activity [24]: 40% | Tmax [25]: 5 min
